Results of several laboratories.
Each line is one published result; the experiments were not run side by side.
CDK1 with cyclin B: Cyclin-dependent kinase 1, with cyclin B (CDK1, Homo sapiens, UniProt P06493)
CDK1 with cyclin B1: Cyclin-dependent kinase 1, with cyclin B1 (CDK1, Homo sapiens, UniProt P06493)
CDK1 with cyclin A: Cyclin-dependent kinase 1, with cyclin A (CDK1, Homo sapiens, UniProt P06493)

SMILES | target | read-out | action | technique | concentration | measurement | value
CN1CC(Oc2cnc(C#N)cc2-c2ccn3nc(NC(=O)C4CC4)cc3c2)C1 | CDK1 with cyclin B | enzyme activity | inhibitor | – | 1 µM | inhibition | -8%
O=C1Nc2ccc(Cl)cc2C1=Cc1cc(Cl)c(O)c(Cl)c1 | CDK1 with cyclin B | cell-free assay | – | – | 0.5 µM | remaining signal | 96.3%
O=C(Nc1cnn(-c2csc(C(=O)NC3COC3)c2)c1)Nc1c(F)cccc1Cl | CDK1 with cyclin B | enzyme activity | inhibitor | – | 5 µM | remaining activity | 105%
CC(C)(C)c1nc(-c2cccc(NS(=O)(=O)c3c(F)cccc3F)c2F)c(-c2ccnc(N)n2)s1 | CDK1 with cyclin B1 | enzyme activity | inhibitor | radiometric | 1 µM | remaining activity | 89%
Cc1sc(C(=O)NC2COC2)cc1-n1cc(NC(=O)Nc2c(F)cccc2Cl)cn1 | CDK1 with cyclin A | enzyme activity | inhibitor | – | 10 µM | remaining activity | 105%
Cc1cnc(NC2CCOCC2)nc1-n1cnc(C(=O)NC(CN)c2cc(F)cc(Cl)c2)c1 (stereo not shown) | CDK1 with cyclin B | enzyme activity | inhibitor | radiometric | 1 µM | remaining activity | 20%
CC(C)(C)c1nc2c(s1)c1nc(N)ncc1c1ccc(NS(=O)(=O)c3c(F)cccc3F)c(F)c12 | CDK1 with cyclin B1 | enzyme activity | inhibitor | radiometric | 1 µM | remaining activity | 89%
CNC(=O)c1cc(Oc2ccc(NC(=O)Nc3ccc(Cl)c(C(F)(F)F)c3)cc2)ccn1 | CDK1 with cyclin B | enzyme activity | inhibitor | – | 0.3 µM | inhibition | -5%
CC(C)(O)[C@H]1CC[C@H](Nc2ccc3ncc(-c4cccc(C(F)(F)F)c4)n3n2)CC1 | CDK1 with cyclin B | enzyme activity | inhibitor | – | 1 µM | remaining activity | 66.9%
Nc1nc(Nc2ccc(S(N)(=O)=O)cc2)nn1C(=O)c1c(F)cccc1F | CDK1 with cyclin A | cell-free assay | – | – | 0.5 µM | remaining signal | 10.3%
CNCc1ccc(-c2cc(-c3nc(-c4ccc(S(=O)(=O)C(C)C)cc4)cnc3N)on2)cc1 | CDK1 with cyclin B | enzyme activity | inhibitor | – | 2 µM | inhibition | 6%
N#CCCc1ccc2c(c1)-c1[nH]c3ccc([N+](=O)[O-])cc3c1CC(=O)N2 | CDK1 with cyclin A | cell-free assay | – | – | 0.5 µM | remaining signal | 24.8%
O=C(Nc1cnn(-c2csc(C(=O)NC3COC3)c2)c1)Nc1ccccc1Cl | CDK1 with cyclin B | enzyme activity | inhibitor | – | 5 µM | remaining activity | 92.6%
CCCCNc1ncc2c(-c3ccc(F)cc3)nn(C[C@H]3CC[C@H](N)CC3)c2n1 | Cyclin-dependent kinase 1 (CDK1, Homo sapiens, UniProt P06493) | target engagement in cells | inhibitor | chemoproteomics | 20 mM | inhibition | 4.2%
CCN(CC)CCNC(=O)c1c(C)[nH]c(/C=C2\C(=O)Nc3ccc(F)cc32)c1C | CDK1 with cyclin B | enzyme activity | inhibitor | – | 10 µM | inhibition | 10%
COc1cc2ncnc(Nc3ccc(Oc4ccccc4)c(C)c3C)c2cc1OC | CDK1 with cyclin B | enzyme activity | inhibitor | – | 1 µM | inhibition | 3%
O=Nc1c(-c2c(O)[nH]c3ccccc23)[nH]c2ccccc12 | CDK1 with cyclin B | cell-free assay | – | – | 0.5 µM | remaining signal | 68.7%
CCN(CC)c1ccc(C2=NNC(=O)CC2C)cc1[N+](=O)[O-] (stereo not shown) | CDK1 with cyclin B | enzyme activity | inhibitor | – | 10 µM | remaining activity | 111%
CC(C)[C@H](CO)Nc1nc(Nc2cccc(Cl)c2)c2ncn(C(C)C)c2n1 | CDK1 with cyclin B | cell-free assay | – | – | 0.5 µM | remaining signal | 34.9%
CCCS(=O)(=O)Nc1ccc(F)c(C(=O)c2c[nH]c3ncc(-c4ccc(Cl)cc4)cc23)c1F | CDK1 with cyclin B | enzyme activity | inhibitor | – | 1 µM | inhibition | < 10%
O=C1NC(=O)c2c1c1c3ccccc3[nH]c1n1cncc21 | CDK1 with cyclin B | cell-free assay | – | – | 0.5 µM | remaining signal | 85.5%
CC/C(=N\NC(=O)NCc1cccc(O)c1)c1ccc(O)c(C)c1O | CDK1 with cyclin B1 | enzyme activity | inhibitor | – | 0.1 µM | inhibition | -14.8%
